Shown are actives, neighbours in structure and some others; about 3.7% of the full set was active somewhere.
KCNK3 block: human KCNK3 channel inhibitors, primary screen, CHO cells, FluxOR thallium flux, B-score; Potassium channel subfamily K member 3 (Homo sapiens), O14649; FluxOR fluorescence; stronger effect = lower value; B-score at 10 µM; 0.84% of 340,000 active;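 active = B-score under library mean minus 4 SD, starting fluorescence ratio at most library mean plus 5 SD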;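 note: more negative B-score means stronger inhibition of thallium flux through KCNK3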
Target sequence (O14649 whole entry, looked up): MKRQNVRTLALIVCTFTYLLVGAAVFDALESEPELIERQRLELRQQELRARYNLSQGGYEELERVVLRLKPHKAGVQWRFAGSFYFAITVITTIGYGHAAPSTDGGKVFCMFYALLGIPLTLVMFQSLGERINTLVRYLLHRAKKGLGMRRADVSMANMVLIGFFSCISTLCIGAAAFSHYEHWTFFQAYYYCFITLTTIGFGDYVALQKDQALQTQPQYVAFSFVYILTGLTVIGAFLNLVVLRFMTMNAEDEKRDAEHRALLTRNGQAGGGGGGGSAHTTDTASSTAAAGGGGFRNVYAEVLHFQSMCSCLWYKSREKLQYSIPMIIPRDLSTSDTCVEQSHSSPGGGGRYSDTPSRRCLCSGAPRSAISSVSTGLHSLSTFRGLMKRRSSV
KCNK9 inh: KCNK9 potassium channel inhibitors, primary screen, HEK293 cells, thallium flux. Potassium channel subfamily K member 9 (Homo sapiens), Q9NPC2. FluxOR thallium flux fluorescence; stronger effect = lower value. B-score at 10 µM. 1.2% of 310,000 active;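 active = ratio B-score over 3 SD below the library mean, with starting fluorescence within 5 SD of its mean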;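 note: negative B-score means less thallium flux so channel inhibition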
KCNQ1 block: inhibitors of human KCNQ1 channel, primary screen, cell-based, thallium flux, high-throughput; Potassium voltage-gated channel subfamily KQT member 1 (Homo sapiens), P51787; CHO-K1 KCNQ1, FluxOR thallium flux fluorescence; stronger effect = higher value; B-score at 10 µM; 1.3% of 310,000 active;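 active = compounds whose thallium flux B-score, printed positive for inhibition, exceeds three library SD while starting fluorescence stays within three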;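 note: channel opened by potassium depolarization with thallium stimulus after 20 min compound exposure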
hERG rescue: hERG rescue from dofetilide block, primary screen, cell-based, CHO-hERG, FluxOR thallium flux, dofetilide IC70; dofetilide IC70 present; Voltage-gated inwardly rectifying potassium channel KCNH2 (Homo sapiens), Q12809; activation (rescue from dofetilide block), less the hit threshold, % at 10 µM; AID 1511, 2009; 0.51% of 310,000 active;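 active = activation above the mean of controls blocked by dofetilide plus 5 SD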;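 note: thallium influx through hERG after potassium depolarization seen as dye fluorescence rise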
KCNQ1 pot: potentiators or activators of KCNQ1 channel, primary screen, cell-based, thallium flux, high-throughput. CHO-K1 KCNQ1, thallium flux FluxOR fluorescence; stronger effect = higher value. B-score at 10 µM. Potassium voltage-gated channel subfamily KQT member 1 (Homo sapiens), P51787. 0.35% of 310,000 active;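 active = fluorescence ratio B-score, a plate-corrected score, at least three library SD, with initial intensity B-score within 5 SD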
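System: Stable KCNQ1 CHO-K1 line | Incubation: 90 min dye loading and 20 min compound exposure, both at room temperature | Measure: Ratio B score | Medium: Assay buffer for compound exposure, DMSO matched across wells | Compound dosing: Single-concentration screen | Probe or stimulus: K+/Tl+ depolarizing stimulus | Measured by: Kinetic FluxOR fluorescence, 10 s baseline plus 110 s post-stimulus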
Kir21 inh: inhibitors of mouse Kir2.1 inward-rectifier potassium channel; Inward rectifier potassium channel 2 (Mus musculus), P35561; HEK293-Kir2.1, FluxOR thallium flux fluorescence; stronger effect = lower value; B-score at 10 µM; 0.85% of 310,000 active;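 active = fluorescence ratio B-score at or below minus 3 SD of library scores, with starting-brightness B-score within 2 SD, cut at about -4.2 in these data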;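 note: channel flux triggered by added potassium and thallium sulfate stimulus; B-score of peak minus minimum fluorescence over baseline after thallium stimulus; more negative B-score means stronger Kir2.1 block with less thallium influx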
KCNQ1 inh valid: KCNQ1 potassium channel inhibitors, confirmation, cell-based, Tl flux, duplicate; shares compounds with KCNQ1 block; AID 588353, 2011; inhibition, % at 10 µM; 93% of 1,600 active; KCNQ1 cell line, FluxOR thallium flux fluorescence;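 active = primary screen active, with duplicate mean exceeding buffer control mean plus 3 SD of buffer wells, cut at about 28% in these data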;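 note: 0% = buffer control ratio and 100% = XE991 inhibitor control ratio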
CHO Tl flux: thallium flux effects in parental CHO cells, counter-screen for KCNQ1 inhibitor project, cell-based, Tl flux; 21% of 1,600 active; fluorescence ratio (Tl flux) at 10 µM; parental CHO-K1, FluxOR thallium flux fluorescence ratio; stronger effect = lower value; zero means no signal rise above baseline; shares compounds with KCNQ1 block; AID 588366, 2011;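 active = mean of duplicate thallium-flux fluorescence ratios in parental host cells more than 5 SD below the buffer control mean, cut at about 0.38 in these data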;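 note: ratio is peak minus minimum fluorescence divided by baseline fluorescence; actives read low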
KCNQ1 ephys val: KCNQ1 channel inhibitors, confirmation, orthogonal assay, cell-based, automated electrophysiology; calls only at 10 µM; shares compounds with KCNQ1 block; 20% of 490 active; KCNQ1-CHO cells, automated patch clamp current;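 active = KCNQ1 current drop exceeding 3 SD of negative control wells, seen in both duplicate runs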;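 note: steady state current during a 2 s step from -80 to +40 mV; negative values mean current inhibition and positive values mean potentiation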
KCNQ2 spec: KCNQ2 channel inhibition, selectivity assay for KCNQ1 inhibitor project, cell-based | shares compounds with KCNQ1 block | KCNQ2 cells, FluxOR thallium flux fluorescence | inhibition, % at 10 µM | 71% of 1,600 active;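 active = mean percent inhibition of the KCNQ2 thallium signal more than 5 SD above the buffer-only control wells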;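 note: KCNQ2 expressed in CHO cells; 0% = buffer control wells and 100% = XE-991 inhibitor control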
KCNQ1-KCNE1 inh: KCNQ1/KCNE1 channel inhibition, selectivity assay for KCNQ1 inhibitor project, CHO-K1 cells, thallium flux, FluxOR. shares compounds with KCNQ1 block. FluxOR thallium flux fluorescence. inhibition, % at 10 µM. 77% of 1,600 active;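 active = mean percent inhibition of duplicate wells above the buffer-only control mean plus 3 SD of those controls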;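 note: 0% = buffer only wells and 100% = XE-991 inhibitor control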
Numbers without * were called inactive.

How did Cn1c(C(=O)Nc2ccc3c(c2)OCCO3)cc2sccc21 do in these assays?
KCNK3 block: inactive; KCNK9 inh: inactive; KCNQ1 block: inactive; hERG rescue: -10.4; KCNQ1 pot: inactive; Kir21 inh: -2.33

Results for CC(C)c1nc(SCC(=O)N2c3ccccc3CC2C)c2ccccc2n1 (stereo not drawn) ?
KCNK3 block: inactive; KCNK9 inh: inactive; KCNQ1 block: 9*; hERG rescue: -12.4; KCNQ1 pot: inactive; Kir21 inh: 0.67; KCNQ1 inh valid: 74.5*; CHO Tl flux: 0.377*; KCNQ2 spec: 95.7%*; KCNQ1-KCNE1 inh: 71.5%*

What do the screens show for `CCOc1ccc(Nc2nc(NCC3CCCO3)c3ccccc3n2)cc1` (stereo not drawn)?
KCNK3 block: inactive; KCNK9 inh: inactive; KCNQ1 block: 11*; hERG rescue: -30.5; KCNQ1 pot: inactive; Kir21 inh: -7.14*; KCNQ1 inh valid: 134.5*; CHO Tl flux: 0.392; KCNQ1 ephys val: inactive; KCNQ2 spec: 80.7%*; KCNQ1-KCNE1 inh: 131.5%*

Results for C=CCSc1nc2c(c(C3CC=CCC3)c1C#N)CCC2 (stereo not drawn) ?
KCNK3 block: inactive; KCNK9 inh: -7.69*; KCNQ1 block: 6*; hERG rescue: -3.3; KCNQ1 pot: inactive; Kir21 inh: -2.23; KCNQ1 inh valid: 87.5*; CHO Tl flux: 0.457; KCNQ1 ephys val: inactive; KCNQ2 spec: 101.3%*; KCNQ1-KCNE1 inh: 143.0%*

What do the screens show for `CC1=CC(C)(C)N=C(Nc2nc(C)c3cc(C)cc(C)c3n2)N1`?
KCNK3 block: inactive; KCNK9 inh: inactive; KCNQ1 block: 6*; hERG rescue: -24.4; KCNQ1 pot: inactive; Kir21 inh: -1.03; KCNQ1 inh valid: 79.0*; CHO Tl flux: 0.513; KCNQ2 spec: 70.0%*; KCNQ1-KCNE1 inh: 59.0%*

How did CCn1c(C)nc2cc(C(=O)OC(C(F)(F)C(F)F)C(F)(F)C(F)F)ccc21 do in these assays?
KCNK3 block: inactive; KCNK9 inh: inactive; KCNQ1 block: 9*; hERG rescue: -22.2; KCNQ1 pot: inactive; Kir21 inh: 1.13; KCNQ1 inh valid: 131.0*; CHO Tl flux: 0.4; KCNQ1 ephys val: inactive; KCNQ2 spec: 88.7%*; KCNQ1-KCNE1 inh: 115.5%*

Results for Cc1ccccc1CSCC(=O)NCc1ccco1 ?
KCNK3 block: inactive; KCNK9 inh: inactive; KCNQ1 block: inactive; hERG rescue: -6.5; KCNQ1 pot: inactive; Kir21 inh: 0.57

How did Cc1cccc(NCc2ccc(O)c3ncccc23)c1C do in these assays?
KCNK3 block: inactive; KCNK9 inh: inactive; KCNQ1 block: inactive; hERG rescue: -9.8; KCNQ1 pot: inactive; Kir21 inh: 0.55

Screens: PubChem BioAssay, Johns Hopkins Ion Channel Center
